Test results taken from ChEMBL document CHEMBL3286239, “Synthesis and biological evaluation of novel naphthalene compounds as potential antidepressant agents” (Eur J Med Chem, 2014).
The source made the active and inactive calls. No cut-off for these calls is given here.

Assays:
PC-12 [1] = assay: Neurorestorative activity against H2O2-induced oxidant injury in rat PC12 cells assessed as restorative rate at 20 uM measured after 48 hrs pretreated with 200 uM H2O2 for 1 hr by MTT assay; type: functional
Outline: (§1)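 PC12 cells at 1×10^4/well in DMEM with 10% FBS and 5% horse serum for 24 h. Exposed to 200 μM H₂O₂ for 1 h, washed twice with PBS, then compound (10, 20 or 40 μM) in DMEM for 48 h. MTT 0.5 mg/ml final for 4 h, DMSO solubilization, A570. Restoration rate from absorbance relative to injured control; mean ± S.D. of six independent experiments.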

PC-12 [2] = assay: Neurorestorative activity against H2O2-induced oxidant injury in rat PC12 cells assessed as restorative rate at 10 uM measured after 48 hrs pretreated with 200 uM H2O2 for 1 hr by MTT assay; type: functional; outline: as §1
PC-12 [3] = assay: Neuroprotective activity against rat PC12 cells assessed as protection against corticosterone- induced lesion at 1.25 uM after 1 day by MTT assay; type: functional
Outline: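 Low-differentiated PC12 cells at 1×10^4/well in DMEM with 5% heat-inactivated horse serum and 10% FBS for 24 h. Then 200 μM corticosterone plus compound at 1.25 μM for 1 day. MTT 0.5 mg/ml final for 4 h, formazan in DMSO, A570. Protection rate = (A_drug − A_corticosterone)/A_corticosterone ×100; mean ± S.D. of six independent experiments.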

[4] = Cytotoxicity against human L02 cells as inhibition of cell viability at 80 uM after 24 hrs by MTT assay; type: cell-based; conditions: for cytotoxicity at 24 h, 80 µM: L02 cells, read-out: INH
PC-12 [5] = assay: Neurorestorative activity against H2O2-induced oxidant injury in rat PC12 cells assessed as restorative rate at 40 uM measured after 48 hrs pretreated with 200 uM H2O2 for 1 hr by MTT assay; type: functional; outline: as §1
[6] = (§2) Cytotoxicity against human HEK293 cells as inhibition of cell viability at 80 uM after 24 hrs by MTT assay; type: cell-based; conditions: HEK293 cells, read-out: INH
Mus musculus [7] = assay: Antidepressant-like activity in C57 mouse assessed as reduction in immobility time at 32 mg/kg, ip administered from day 2 to 15 measured on 2nd and 15th day 30 mins after drug challenge by forced swim test; type: functional; conditions: route intraperitoneal
Outline: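 Male C57 mice (20–24 g), 10 per group. Day 1: 15 min pre-swim in a cylinder (20 cm diameter) with 15 cm water at 22–25 °C. Days 2–15: daily i.p. 32 mg/kg in 30% β-cyclodextrin. On days 2 and 15, a 6 min swim 30 min after dosing. Immobility (speed <20 mm/s) scored over the last 4 min from video. Mean ± S.D.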

PC-12 [8] = assay: Neuroprotective activity against corticosterone- induced morphological change in rat PC12 cells assessed as decrease in shrunk axons at 1.25 uM after 24 hrs by inverted microscopic analysis; type: functional, cell-based
Outline: (§3)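 PC12 cells seeded at 1×10^6 cells/mL and grown 1 d. Exposed to corticosterone 0.2 mM with or without drug at 1.25 μM for 24 h. Photographed by inverted microscope in three random fields per group. Cells with shrunk axons and cycloid shape counted as injured, normal neuron-like cells counted separately, using computer-assisted image analysis.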

HEK293 = assay: as §2; type: cell-based; conditions: hek293, 24 h, 80 µM
Mus musculus [9] = assay: Toxicity in C57 mouse assessed as increase in spontaneous locomotor activity at 32 mg/kg, ip for 14 days by open field test; type: organism-based; design: dose 32 mg/kg, route intraperitoneal; conditions: in vivo, 336 h
Outline: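 Male C57 mice (20–24 g), 10 per group, 12 h light/dark cycle, food and water ad libitum. Dosed i.p. at 32 mg/kg daily for 14 days, then total distance travelled measured in an open field arena.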

PC-12 [10] = assay: Neuroprotective activity against corticosterone- induced morphological change in rat PC12 cells assessed as decrease in cycloid shape at 1.25 uM after 24 hrs by inverted microscopic analysis; type: functional, cell-based; outline: as §3

SMILES	Activity (PC-12 [1])	Activity (PC-12 [2])	Activity (PC-12 [3])	cytotoxicity at 24 h, 80 µM [4]	Activity (PC-12 [5])	cytotoxicity at 24 h, 80 µM [6]	inhibition in vivo at 32 mg/kg (Mus musculus [7])	inhibition (PC-12 [8])	Activity (HEK293)	Activity (Mus musculus [9])	inhibition (PC-12 [10])	Activity ([4]; l02, 24 h, 80 µM)
COc1ccc(OC)c(C(=O)N2CC(C(=O)NCCc3cccc4ccc(OC)cc34)C2)c1	inactive	inactive	22.3%	1.3%	inactive	33.4%	–	–	–	–	–	–
COc1ccc2cccc(CCNC(=O)C3CN(C(=O)c4cc([N+](=O)[O-])cc([N+](=O)[O-])c4)C3)c2c1	1.7%	inactive	inactive	15.8%	inactive	11.1%	–	–	–	–	–	–
CC#C[C@]1(O)CC[C@H]2[C@@H]3CCC4=CC(=O)CCC4=C3[C@@H](c3ccc(N(C)C)cc3)C[C@@]21C [MIFEPRISTONE]	–	–	31.1%	–	–	–	–	–	–	–	–	–
COc1ccc2cccc(CCNC(=O)C3CN(C(=O)c4ccc(C#N)cc4)C3)c2c1	inactive	inactive	25.8%	1%	inactive	17.5%	–	–	–	–	–	–
COc1ccc2cccc(CCNC(=O)C3CN(C(=O)OCc4ccccc4)C3)c2c1	6.6%	3.2%	inactive	12.1%	7.3%	1%	–	–	–	–	–	–
COc1ccc2cccc(CCNC(=O)C3CN(C(=O)C(F)(F)F)C3)c2c1	inactive	inactive	43.5%	2.6%	inactive	–	58.4%	Active	Non-toxic	88.5%	Active	–
COc1ccc2cccc(CCNC(=O)C3CN(C(=O)c4ccc(Cl)cc4)C3)c2c1	inactive	0.3%	39.2%	5.9%	4.7%	11.8%	49.1%	Active	–	–	Active	–
COc1ccc2cccc(CCNC(=O)C3CN(S(=O)(=O)c4ccc(C)cc4)C3)c2c1	inactive	inactive	inactive	2.7%	inactive	3.6%	–	–	–	–	–	–
COc1ccc2cccc(CCNC(=O)C3CN(C(=O)c4ccco4)C3)c2c1	inactive	inactive	38.8%	3.2%	inactive	26.4%	36.2%	–	–	–	–	–
COc1cc(OC)cc(C(=O)N2CC(C(=O)NCCc3cccc4ccc(OC)cc34)C2)c1	2.1%	inactive	inactive	13.1%	inactive	13.1%	–	–	–	–	–	–
COc1ccc2cccc(CCNC(=O)C3CN(S(=O)(=O)N(C)C)C3)c2c1	2.1%	inactive	inactive	7.4%	inactive	4.6%	–	–	–	–	–	–
COc1ccc2cccc(CCNC(=O)C3CN(C(=O)c4ccccn4)C3)c2c1	inactive	0.7%	inactive	11.2%	inactive	31.8%	–	–	–	–	–	–
COc1ccc2cccc(CCNC(=O)C3CN(C(=O)c4ccc(C(F)(F)F)cc4)C3)c2c1	inactive	inactive	14.6%	7.9%	inactive	24.6%	–	–	–	–	–	–
CCC(=O)N1CC(C(=O)NCCc2cccc3ccc(OC)cc23)C1	inactive	inactive	inactive	2.9%	7.5%	11.2%	–	–	–	–	–	–
COc1ccc2cccc(CCNC(C)=O)c2c1 [AGOMELATINE]	2.7%	inactive	26.2%	–	inactive	–	8.4%	–	–	85.3%	–	–
COc1ccc2cccc(CCNC(=O)C3CN(C(=O)N(C)C)C3)c2c1	1.2%	inactive	inactive	–	4.3%	2.5%	–	–	–	–	–	Non-toxic
COc1ccc2cccc(CCNC(=O)C3CN(C(=O)c4ccncc4Cl)C3)c2c1	inactive	inactive	inactive	4.8%	2.1%	17.3%	–	–	–	–	–	–
CNCCC(Oc1ccc(C(F)(F)F)cc1)c1ccccc1 (stereo unspecified) [FLUOXETINE]	inactive	2.8%	19.7%	–	inactive	–	50.7%	–	–	66.4%	–	–
COc1ccc2cccc(CCNC(=O)C3CN(C(C)=O)C3)c2c1	0.6%	inactive	inactive	2.3%	1%	6.2%	–	–	–	–	–	–
COc1ccc2cccc(CCNC(=O)C3CN(C(=O)c4ccccc4)C3)c2c1	6.6%	2.9%	inactive	3.8%	4.6%	11.9%	–	–	–	–	–	–
COc1ccc(C(=O)N2CC(C(=O)NCCc3cccc4ccc(OC)cc34)C2)cc1	inactive	inactive	inactive	7.8%	inactive	8.9%	–	–	–	–	–	–
COc1ccc2cccc(CCNC(=O)C3CN(S(C)(=O)=O)C3)c2c1	inactive	0.9%	1.4%	4.4%	3.7%	8.5%	–	–	–	–	–	–
COc1ccc2cccc(CCNC(=O)C3CN(S(=O)(=O)c4ccc(Cl)cc4)C3)c2c1	4.5%	4.6%	25.3%	33.6%	6.8%	21.5%	–	–	–	–	–	–
